Measurements published in ChEMBL document CHEMBL1240528, “Discovery of novel 5-benzylidenerhodanine and 5-benzylidenethiazolidine-2,4-dione inhibitors of MurD ligase” (J Med Chem, 2010).

Assays:
[1] = Inhibition of Escherichia coli MurD ligase assessed as residual activity by colorimetry
In short: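 Malachite green orthophosphate detection with purified E. coli MurD. Substrates 80 μM UDP-MurNAc-L-Ala, 100 μM D-Glu, 400 μM ATP; 5% DMSO final. Incubated 37 C for 15 min, A650 read. IC50 from seven concentrations run in triplicate.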

Staphylococcus aureus = test: Antimicrobial activity against Staphylococcus aureus ATCC 29213 by microdilution method; format: functional; conditions: in the assay text read “macrodilution” for “microdilution”
In short: (§1)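 Broth macrodilution in cation-adjusted Mueller–Hinton broth. Stock 2 mg/mL in DMSO, serially diluted to final 0.016–128 μg/mL. Inoculum from four colonies of a fresh overnight culture, adjusted to 0.5 McFarland and diluted to approximately 10^5 CFU/mL, then mixed 1:1 with drug. Incubated 35 C for 18–24 h. MIC is the lowest concentration giving complete inhibition of visible growth. QC with S. aureus ATCC 29213 and gentamicin.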

Escherichia coli [2] = test: Antimicrobial activity against Escherichia coli ATCC 25922 by microdilution method; format: functional; conditions: in the assay text read “macrodilution” for “microdilution”; in short: as §1
Pseudomonas aeruginosa = test: Antimicrobial activity against Pseudomonas aeruginosa ATCC 27853 by microdilution method; format: functional; conditions: in the assay text read “macrodilution” for “microdilution”; in short: as §1
Enterococcus faecalis = test: Antimicrobial activity against Enterococcus faecalis ATCC 29212 by macrodilution method
Escherichia coli [3] = test: Inhibition of Escherichia coli MurD ligase assessed as residual activity at 250 uM by colorimetry; values are per cent of control
[4] = Inhibition of Escherichia coli MurD ligase assessed as conversion of D-[14C]Glu to UDP-MurNac-L-Ala by radioactivity assay
In short: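 Incubated 37 C for 30 min, stopped with acetic acid. Substrate and product separated by TLC and quantified by radioactivity scanning. IC50 from residual activities at seven concentrations.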

O=C(O)CC[C@H](NC(=O)c1ccc(CNc2cccc(/C=C3\SC(=S)NC3=O)c2)cc1)C(=O)O
IC50 [1]: 206 µM

O=C(O)CC[C@@H](NC(=O)c1ccc(CNc2cccc(/C=C3\SC(=S)NC3=O)c2)cc1)C(=O)O
IC50 [1]: 174 µM | MIC (Staphylococcus aureus): > 128 mg/L | MIC (Escherichia coli [2]): > 128 mg/L | MIC (Pseudomonas aeruginosa): > 128 mg/L | MIC (Enterococcus faecalis): > 128 mg/L

O=C(O)CC[C@@H](NC(=O)c1ccc(CNc2ccc(/C=C3\SC(=O)NC3=O)cc2)cc1)C(=O)O
residual activity (Escherichia coli [3]): 70%

O=C(O)CC[C@H](NC(=O)c1ccc(CNc2ccc(/C=C3\SC(=S)NC3=O)cc2)cc1)C(=O)O
residual activity (Escherichia coli [3]): 68%

O=C(O)CC[C@@H](NC(=O)c1cccc(CNc2ccc(/C=C3\SC(=S)NC3=O)cc2)c1)C(=O)O
IC50 [1]: 45 µM | IC50 [4]: 49 µM | MIC (Staphylococcus aureus): > 128 mg/L | MIC (Escherichia coli [2]): > 128 mg/L | MIC (Pseudomonas aeruginosa): > 128 mg/L | MIC (Enterococcus faecalis): > 128 mg/L

O=C(O)CC[C@@H](NC(=O)c1cccc(CNc2cccc(/C=C3\SC(=S)NC3=O)c2)c1)C(=O)O
residual activity (Escherichia coli [3]): 39%

O=C(O)CC[C@@H](NC(=O)c1cccc(CNc2cccc(/C=C3\SC(=O)NC3=O)c2)c1)C(=O)O
residual activity (Escherichia coli [3]): 87%

O=C(O)CC[C@H](NC(=O)c1ccc(CNc2cccc(/C=C3\SC(=O)NC3=O)c2)cc1)C(=O)O
residual activity (Escherichia coli [3]): 87%

O=C(O)CC[C@@H](NC(=O)c1cccc(CNc2ccc(/C=C3\SC(=O)NC3=O)cc2)c1)C(=O)O
IC50 [4]: 35 µM

O=C(O)CC[C@@H](NC(=O)c1ccc(CNc2ccc(/C=C3\SC(=S)NC3=O)cc2)cc1)C(=O)O
residual activity (Escherichia coli [3]): 74%

O=C(O)CC[C@@H](NC(=O)c1ccc(CNc2cccc(/C=C3\SC(=O)NC3=O)c2)cc1)C(=O)O
residual activity (Escherichia coli [3]): 85%

O=C(O)CC[C@H](NC(=O)c1ccc(CNc2ccc(/C=C3\SC(=O)NC3=O)cc2)cc1)C(=O)O
residual activity (Escherichia coli [3]): 88%
